ChEMBL document CHEMBL1139766, “Discovery of potent and orally bioavailable heterocycle-based beta3-adrenergic receptor agonists, potential therapeutics for the treatment of obesity” (Bioorg Med Chem Lett, 2007)
pEC50, pKi: −log10 of the molar value.

Columns and labels:
[1] = target: T1, Beta-3 adrenergic receptor (Homo sapiens, UniProt P13945); assay: Intrinsic activity at human adrenergic beta-3 receptor expressed in CHO cells assessed as cAMP production relative to isoproterenol; type: functional, cell-based
Procedure, shortened: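 Functional readout was cAMP levels in Chinese hamster ovary cells expressing the cloned human β3 receptor. Intrinsic activity is given as a percentage of the isoproterenol maximum. Compounds with EC50 < 100 nM and IA > 50% were tested at least twice.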
Target sequence in this assay (P13945 whole entry, looked up): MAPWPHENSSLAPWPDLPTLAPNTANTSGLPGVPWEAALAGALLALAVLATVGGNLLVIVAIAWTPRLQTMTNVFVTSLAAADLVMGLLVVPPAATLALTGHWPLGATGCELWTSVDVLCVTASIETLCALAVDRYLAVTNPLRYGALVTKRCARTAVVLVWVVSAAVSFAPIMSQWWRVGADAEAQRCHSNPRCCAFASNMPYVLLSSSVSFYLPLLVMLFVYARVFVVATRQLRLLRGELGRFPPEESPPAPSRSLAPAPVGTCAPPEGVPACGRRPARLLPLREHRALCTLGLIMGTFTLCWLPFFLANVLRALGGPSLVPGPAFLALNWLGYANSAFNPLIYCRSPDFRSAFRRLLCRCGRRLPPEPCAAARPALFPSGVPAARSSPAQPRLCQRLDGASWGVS

[2] = target: T1, Beta-3 adrenergic receptor; assay: Agonist activity at human adrenergic beta-3 receptor expressed in CHO cells assessed as cAMP production; type: functional, cell-based
Procedure, shortened: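 cAMP accumulation measured in CHO cells expressing cloned human β3-AR. Potency given as EC50; intrinsic activity (IA) expressed as % of isoproterenol maximum. Compounds with EC50 < 100 nM and IA > 50% tested at least twice in functional assays.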
Target sequence in this assay (P13945 whole entry): as the sequence (P13945 whole entry, looked up) above

[3] = target: Beta-2 adrenergic receptor (Homo sapiens, UniProt P07550); assay: Displacement of [125I]iodocyanopindolol from human adrenergic beta-2 receptor expressed in CHO cells; type: cell-based
Chain of Beta-2 adrenergic receptor (P07550 whole entry): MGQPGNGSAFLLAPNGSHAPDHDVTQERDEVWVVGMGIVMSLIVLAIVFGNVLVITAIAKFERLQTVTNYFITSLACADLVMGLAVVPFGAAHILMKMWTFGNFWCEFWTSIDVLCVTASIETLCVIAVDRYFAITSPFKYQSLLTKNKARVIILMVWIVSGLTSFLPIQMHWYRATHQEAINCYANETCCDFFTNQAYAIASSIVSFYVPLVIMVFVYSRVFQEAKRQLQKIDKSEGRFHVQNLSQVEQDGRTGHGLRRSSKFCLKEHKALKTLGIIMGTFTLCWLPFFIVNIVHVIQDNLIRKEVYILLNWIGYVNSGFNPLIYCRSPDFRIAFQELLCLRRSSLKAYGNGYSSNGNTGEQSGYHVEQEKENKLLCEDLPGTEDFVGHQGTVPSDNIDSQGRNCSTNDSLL

[4] = target: Beta-1 adrenergic receptor (Homo sapiens, UniProt P08588); assay: Displacement of [125I]iodocyanopindolol from human adrenergic beta-1 receptor expressed in CHO cells; type: cell-based
Chain of Beta-1 adrenergic receptor (P08588 whole entry): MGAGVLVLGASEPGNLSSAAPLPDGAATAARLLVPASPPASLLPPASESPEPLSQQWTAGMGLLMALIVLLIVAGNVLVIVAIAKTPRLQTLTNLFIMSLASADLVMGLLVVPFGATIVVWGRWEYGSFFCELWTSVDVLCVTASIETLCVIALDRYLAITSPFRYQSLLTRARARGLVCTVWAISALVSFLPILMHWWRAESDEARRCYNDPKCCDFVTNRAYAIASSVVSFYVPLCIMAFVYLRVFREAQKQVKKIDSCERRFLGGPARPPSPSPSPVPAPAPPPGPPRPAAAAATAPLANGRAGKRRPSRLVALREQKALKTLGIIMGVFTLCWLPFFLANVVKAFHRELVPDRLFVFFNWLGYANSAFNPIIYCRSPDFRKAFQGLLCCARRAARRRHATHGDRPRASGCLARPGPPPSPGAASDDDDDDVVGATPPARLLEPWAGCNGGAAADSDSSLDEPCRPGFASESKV

Homo sapiens = organism: Homo sapiens; assay: Selectivity for human adrenergic beta-3 receptor over human adrenergic beta-1 receptor
Procedure, shortened: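 Selectivity came from radioligand binding on membranes of CHO cells expressing cloned human β1 or β3 receptors, using 125I-iodocyanopindolol. The β3 value is the high-affinity agonist-site KiH, taken from a two-site competition fit. The ratio is β1 Ki over β3 Ki.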

[5] = Half life in dog; type: ADME, organism-based, Canis lupus familiaris; conditions: in vivo
Procedure, shortened: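 Half-life determined after IV dosing in dog.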

[6] = Clearance in dog; type: ADME, organism-based, Canis lupus familiaris; conditions: in vivo
[7] = Volume of distribution at steady state in dog; type: ADME, organism-based, Canis lupus familiaris; conditions: in vivo, read-out: Vdss
Rattus norvegicus [8] = assay: Increase in oxygen consumption in rat at 0.3 mg/kg, po after 120 mins; type: functional
Procedure, shortened: (§1)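 Rats dosed orally (0.3, 1, 3, 10 mg/kg). Baseline O2 consumption recorded every 10 min for 3 h, then dosing with compound or vehicle and 2 h further recording. Values excluded when ambulatory activity was >100 counts/10 min, along with the first five values of the run and the first value after dosing. Change taken over 0–120 min.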

Rattus norvegicus [9] = assay: Increase in oxygen consumption in rat at 1.0 mg/kg, po after 120 mins; type: functional; procedure, shortened: as §1
Rattus norvegicus [10] = organism: Rattus norvegicus; assay: Increase in oxygen consumption in rat after 120 mins; type: functional; conditions: 2 h; procedure, shortened: as §1
Rattus norvegicus [11] = assay: Increase in heart rate in rat at 10 mg/kg; type: functional
Rattus norvegicus [12] = assay: Increase in oxygen consumption in rat at 3 mg/kg, po after 120 mins; type: functional; procedure, shortened: as §1
Rattus norvegicus [13] = assay: Increase in oxygen consumption in rat at 10 mg/kg, po after 120 mins; type: functional; procedure, shortened: as §1
[14] = Oral bioavailability in rat; type: ADME, organism-based; conditions: in vivo
[15] = Half life in rat; type: ADME, organism-based; conditions: in vivo
Procedure, shortened: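 Half-life determined after IV dosing in rat.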

[16] = Clearance in rat; type: ADME, organism-based; conditions: in vivo
[17] = Volume of distribution at steady state in rat; type: ADME, organism-based; conditions: in vivo, read-out: Vdss
[18] = Oral bioavailability in dog; type: ADME, organism-based, Canis lupus familiaris; conditions: in vivo
[19] = Solubility in phosphate buffer at pH 6.5; type: physicochemical
Procedure, shortened: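 Solubility measured in phosphate buffer at pH 6.5.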

[20] = target: Beta-3 adrenergic receptor (Rattus norvegicus, UniProt P26255); assay: Agonist activity at rat adrenergic beta-3 receptor assessed as cAMP production; type: functional
Chain of Beta-3 adrenergic receptor (Rattus norvegicus, UniProt P26255) (P26255 whole entry): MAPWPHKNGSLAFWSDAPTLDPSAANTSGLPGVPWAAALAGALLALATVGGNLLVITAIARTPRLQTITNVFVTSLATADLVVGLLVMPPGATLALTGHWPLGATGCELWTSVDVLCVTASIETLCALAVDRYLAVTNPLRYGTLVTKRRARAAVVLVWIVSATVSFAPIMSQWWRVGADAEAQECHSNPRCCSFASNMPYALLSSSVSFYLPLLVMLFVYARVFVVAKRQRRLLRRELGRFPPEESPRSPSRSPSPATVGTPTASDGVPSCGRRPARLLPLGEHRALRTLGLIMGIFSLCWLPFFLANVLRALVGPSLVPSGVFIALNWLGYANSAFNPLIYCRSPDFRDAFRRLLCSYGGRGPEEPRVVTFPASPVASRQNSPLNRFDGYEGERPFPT

[21] = target: Beta-3 adrenergic receptor (Rattus norvegicus) (UniProt P26255); assay: Intrinsic activity at rat adrenergic beta-3 receptor assessed as cAMP production relative to isoproterenol; type: functional
Chain of Beta-3 adrenergic receptor (Rattus norvegicus) (P26255 whole entry): as above

Structure (SMILES)	Intrinsic activity [1] [%]	pEC50 [2]	pKi [4]	further results
O=S(=O)(Nc1ccc(CCNC[C@H](O)c2cccnc2)cc1)c1ccc(-c2nc(-c3ccc(C(F)(F)F)cc3)cs2)cc1	92			
Cc1nc(-c2ccc(OCCNC[C@H](O)c3cccnc3)cc2)co1	111	7.43	6.40	pKi [3]: 7.68; Ratio Ki (Homo sapiens): 19
Cc1nc(-c2ccc(CCNC[C@H](O)c3cccnc3)cc2)cs1	55	5.87		
Cc1ocnc1-c1ccc(OCCNC[C@H](O)c2cccnc2)cc1	80	6.51	6.77	
Cc1nc(-c2ccc(OCCNC[C@H](O)c3cccnc3)cc2)c(C)o1	75	6.22	5.81	
O[C@@H](CNCCOc1ccc(-c2coc(COCc3ccccc3)n2)cc1)c1cccnc1	137	6.66	7.30	
O[C@@H](CNCCOc1ccc(-c2cocn2)cc1)c1cccnc1	94	7.70	6.70	half-life [5]: 5.1 h; clearance [6]: 6 mL/min/kg; Vd [7]: 2.8 L/kg; Activity (Rattus norvegicus [8]): 8%; Activity (Rattus norvegicus [9]): 11%; ED20 (Rattus norvegicus [10]): 2 mg/kg; Activity (Rattus norvegicus [11]): 10%; pKi [3]: 8.00; Ratio Ki (Homo sapiens): 20; Activity (Rattus norvegicus [12]): 29%; Activity (Rattus norvegicus [13]): 42%; bioavailability [14]: 66%; half-life [15]: 1.4 h; clearance [16]: 13 mL/min/kg; Vd [17]: 0.89 L/kg; bioavailability [18]: 59%
CS(=O)(=O)Nc1cc([C@@H](O)CNCCc2ccc(-c3csc(-c4ccccc4)n3)cc2)ccc1Cl	70	6.31		
O[C@@H](CNCCOc1ccc(-c2csc(-c3ccncc3)n2)cc1)c1cccnc1	106	7.19	7.01	
O[C@@H](CNCCOc1ccc(-c2cscn2)cc1)c1cccnc1	85	7.57	6.85	pKi [3]: 8.00; solubility [19]: > 10000 µg/mL; Ratio Ki (Homo sapiens): 14.2; Activity (Rattus norvegicus [12]): 11%; pEC50 [20]: 7.59; Intrinsic activity [21]: 104%
O[C@@H](CNCCc1ccc(-c2csc(C(F)(F)F)n2)cc1)c1cccnc1	94	5.35		
O[C@@H](CNCCOc1ccc(-c2csc(-c3ccccc3)n2)cc1)c1cccnc1	53	6.24	6.82	pKi [3]: 6.30
O[C@@H](CNCCOc1ccc(-c2csc(C(F)(F)F)n2)cc1)c1cccnc1	150	6.70	7.00	
O[C@@H](CNCCc1ccc(-c2csc(-c3cccnc3)n2)cc1)c1cccnc1	106	5.92		
O[C@@H](CNCCOc1ccc(-c2ncco2)cc1)c1cccnc1	24	6.28		
OCc1nc(-c2ccc(OCCNC[C@H](O)c3cccnc3)cc2)co1	94	7.38	6.57	pKi [3]: 7.52; Ratio Ki (Homo sapiens): 8.6
CCc1nc(-c2ccc(CCNC[C@H](O)c3ccc(Cl)c(NS(C)(=O)=O)c3)cc2)cs1	95	6.89		
Cc1nc(-c2ccc(CCNC[C@H](O)c3ccc(Cl)c(NS(C)(=O)=O)c3)cc2)cs1	121	6.64		
O[C@@H](CNCCOc1ccc(-c2csc(C3CCCC3)n2)cc1)c1cccnc1	159	6.54	6.89	
CCc1nc(-c2ccc(OCCNC[C@H](O)c3cccnc3)cc2)co1	133	7.24	6.40	pKi [3]: 7.43; Ratio Ki (Homo sapiens): 11
O[C@@H](CNCCOc1ccc(-c2cnco2)cc1)c1cccnc1	98	6.70		
Cc1nc(-c2ccc(OCCNC[C@H](O)c3cccnc3)cc2)cs1	106	6.77	7.00	pKi [3]: 6.92; Ratio Ki (Homo sapiens): 0.8; Activity (Rattus norvegicus [12]): 20%; Activity (Rattus norvegicus [13]): 32%; pEC50 [20]: 7.89; Intrinsic activity [21]: 113%
COCc1nc(-c2ccc(OCCNC[C@H](O)c3cccnc3)cc2)co1	110	7.33	6.68	
CCc1nc(-c2ccc(OCCNC[C@H](O)c3cccnc3)cc2)cs1	106	6.77	7.43	
CCc1nc(-c2ccc(CCNC[C@H](O)c3cccnc3)cc2)cs1	80	5.65		
CC(C)c1nc(-c2ccc(OCCNC[C@H](O)c3cccnc3)cc2)co1	135	7.24	6.44	pKi [3]: 7.31; Ratio Ki (Homo sapiens): 7.4
O[C@@H](CNCCc1ccc(-c2csc(-c3ccccc3)n2)cc1)c1cccnc1	108	5.56		
O[C@@H](CNCCOc1ccc(-c2csc(-c3cccnc3)n2)cc1)c1cccnc1	121	6.92	6.92	
